Measurements published in ChEMBL document CHEMBL3259690, “Synthesis, structure-activity relationships, and biological studies of chromenochalcones as potential antileishmanial agents” (J Med Chem, 2014).
The source made the active and inactive calls. The rule behind the calls is not given here.

How the values were obtained:
J774.A1 [1] = experiment: Increase in IL-12 production in mouse J774A1 cells infected with Leishmania donovani at IC50 concentration after 24 hrs by sandwich ELISA relative to control; assay type: functional
Summary of the method: (§1)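 J774A.1 macrophages (1 × 10⁶) infected with Leishmania at 1:10, treated in 6-well plates at the compound's IC₅₀ concentration, 37 °C, CO₂. Supernatants from normal, infected-untreated and infected-treated cells collected after 24 h. IL-12, TNF-α, IL-10 and TGF-β measured by sandwich ELISA at 450 nm, in pg/mL. Two independent experiments in duplicate, mean ± SD; Student's t test against infected control.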

Leishmania donovani [2] = experiment: Induction of apoptosis in Leishmania donovani MHOM/IN/80/Dd8 promastigotes assessed as drop in mitochondrial membrane potential at 0.78 uM after 12 hrs by JC-1 dye based flow cytometry (reference value: 5.87%); assay type: functional
Leishmania donovani [3] = experiment: Antileishmanial activity against extracellular promastigote form of Leishmania donovani MHOM/IN/80/Dd8 expressing firefly luciferase gene assessed as inhibition of parasitic multiplication at 25 uM after 96 hrs by luminescence analysis; assay type: functional; settings: MHOM/IN/80/Dd8, 96 h
Summary of the method: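 Late-log luciferase-expressing Dd8 promastigotes, 5 × 10⁵/mL in complete M-199, incubated with compound at 24 °C for 96 h. Aliquot mixed with Steady Glo and luminescence read as RLU. Inhibition of multiplication taken from luciferase signal of treated versus untreated parasites.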

J774.A1 [4] = experiment: Decrease in IL-10 production in mouse J774A1 cells infected with Leishmania donovani at IC50 concentration after 24 hrs by sandwich ELISA relative to control; assay type: functional; summary of the method: as §1
[5] = Tmax in Syrian golden hamster at 100 mg/kg, po administered via gavage as single dose by HPLC-UV analysis; assay type: ADME, organism-based, Mesocricetus auratus; design: dose 100 mg/kg, route oral; settings: in vivo
Summary of the method: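 Male Syrian golden hamsters (100 ± 15 g) given a single oral dose of 100 mg/kg. Plasma stored at −70 °C and assayed by HPLC-UV. Concentration–time profiles analysed non-compartmentally; values mean ± SD.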

Leishmania donovani [6] = experiment: Induction of necrosis in Leishmania donovani MHOM/IN/80/Dd8 promastigotes at 0.78 uM after 72 hrs by Annexin V-FITC/propidium iodide staining based flow cytometry; assay type: functional, organism-based
[7] = AUC (0 to infinity) in Syrian golden hamster at 100 mg/kg, po administered via gavage as single dose by HPLC-UV analysis; assay type: ADME, organism-based, Mesocricetus auratus; design: time infinity, dose 100 mg/kg, route oral; settings: plasma
Leishmania donovani [8] = experiment: Induction of early apoptosis in Leishmania donovani MHOM/IN/80/Dd8 promastigotes at 0.78 uM after 48 hrs by Annexin V-FITC/propidium iodide staining based flow cytometry (reference value: 13.70%); assay type: functional
[9] = In vitro metabolic stability in syrian golden hamster liver S9 fraction at 10 uM in absence of NADPH; assay type: ADME, Mesocricetus auratus; settings: s9, 10 µM
Summary of the method: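 Hamster liver S9 (2 mg/mL protein), 50 mM Tris, 20 mM MgCl₂, 2 mM NADPH preincubated 10 min, then compound added at 10 μM final (1% organic) at 37 °C in triplicate. Sampled 0−60 min; no-NADPH control sampled at 0, 15, 30 and 60 min. Quenched with ice-cold methanol, extracted by LLE. Data as % parent remaining versus 0 min; testosterone as positive control.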

Leishmania donovani [10] = experiment: Induction of apoptosis in Leishmania donovani MHOM/IN/80/Dd8 promastigotes assessed as drop in mitochondrial membrane potential at 0.78 uM after 48 hrs by JC-1 dye based flow cytometry (reference value: 5.87%); assay type: functional
J774.A1 [11] = experiment: Decrease in TGF-beta production in mouse J774A1 cells infected with Leishmania donovani at IC50 concentration after 24 hrs by sandwich ELISA relative to control; assay type: functional; summary of the method: as §1
Leishmania donovani [12] = experiment: Antileishmanial activity against Leishmania donovani MHOM/IN/80/Dd8 amastigotes infected in syrian golden hamster assessed as decrease in parasite count in spleen at 100 mg/kg/day, po for 5 days measured on day 7 after last dose administration by giemsa staining; assay type: functional; settings: MHOM/IN/80/Dd8, Spleen
Summary of the method: (§2)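 Golden hamsters of either sex infected intracardially with 1 × 10⁷ L. donovani Dd8 amastigotes. After 15−20 days, pretreatment spleen biopsy; animals with +1 grade infection (5−10 amastigotes/100 spleen cell nuclei) used, 5−6 per compound. Aqueous suspensions dosed IP or PO for 5−10 consecutive days starting 2 days after biopsy. Splenic biopsies on day 7 and 28 after last dose, Giemsa counts; PI = 100 − [(ANAT×100)/(INAT×TIUC)].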

Leishmania donovani [13] = experiment: Induction of early apoptosis in Leishmania donovani MHOM/IN/80/Dd8 promastigotes at 0.78 uM after 12 hrs by Annexin V-FITC/propidium iodide staining based flow cytometry (reference value: 13.70%); assay type: functional
Albumin = Albumin (Bos taurus, UniProt P02769); experiment: Binding affinity to bovine serum albumin at 1 mmol/L by fluorescence spectrophotometer analysis; assay type: ADME; settings: cattle, isolated protein, 1000 µM
Summary of the method: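 BSA at 1.00 × 10⁻⁵ mol/L in 0.10 M Tris-HCl, pH 7.4, titrated with successive additions of 1.00 × 10⁻³ mol/L compound stock. Excitation at 280 nm, emission recorded 300−450 nm. Quenching analysed by Stern–Volmer and modified Stern–Volmer equations (τ₀ = 10⁻⁸ s).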

Leishmania donovani [14] = experiment: Antileishmanial activity against Leishmania donovani MHOM/IN/80/Dd8 amastigotes infected in syrian golden hamster assessed as decrease in parasite count in spleen at 50 mg/kg/day, po for 5 days measured on day 7 after last dose administration by giemsa staining; assay type: functional; settings: MHOM/IN/80/Dd8, Spleen; summary of the method: as §2
Leishmania donovani [15] = experiment: Induction of early apoptosis in Leishmania donovani MHOM/IN/80/Dd8 promastigotes at 0.78 uM after 72 hrs by Annexin V-FITC/propidium iodide staining based flow cytometry (reference value: 13.70%); assay type: functional

Sequence of Albumin (P02769 whole entry): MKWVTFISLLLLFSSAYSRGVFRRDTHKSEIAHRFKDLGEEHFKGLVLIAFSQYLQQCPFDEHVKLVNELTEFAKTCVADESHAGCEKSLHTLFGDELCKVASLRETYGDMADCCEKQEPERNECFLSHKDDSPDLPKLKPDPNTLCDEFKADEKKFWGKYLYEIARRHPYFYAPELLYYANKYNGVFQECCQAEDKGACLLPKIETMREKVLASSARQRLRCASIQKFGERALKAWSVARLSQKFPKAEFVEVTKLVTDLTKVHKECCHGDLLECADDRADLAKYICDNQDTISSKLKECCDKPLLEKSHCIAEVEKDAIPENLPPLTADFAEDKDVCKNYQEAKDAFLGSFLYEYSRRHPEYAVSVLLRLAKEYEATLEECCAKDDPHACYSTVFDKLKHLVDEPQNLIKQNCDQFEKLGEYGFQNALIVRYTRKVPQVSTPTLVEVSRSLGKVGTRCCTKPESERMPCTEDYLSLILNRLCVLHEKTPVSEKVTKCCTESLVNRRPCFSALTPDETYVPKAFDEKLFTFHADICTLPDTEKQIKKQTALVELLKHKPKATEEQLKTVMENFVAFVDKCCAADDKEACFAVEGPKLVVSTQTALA

Tmax [5]: 37.5 min
AUC(0-inf) [7]: 3700 ng·h/mL
Stability [9]: Stable
KSV (Albumin): 2.7 ×10⁵ L/mol
Kq (Albumin): 2.7 ×10¹³ L/mol/s
Structure (SMILES): CC(C)=CCCC1(C)C=Cc2c(ccc(C(=O)/C=C/c3cccnc3)c2O)O1 (configuration not stated)
fold change (FC) (J774.A1 [1]): 16
Activity (Leishmania donovani [2]): 17.46%
inhibition at 25 µM (Leishmania donovani [3]): 99.8%
fold change (FC) (J774.A1 [4]): 7.11
Activity (Leishmania donovani [6]): inactive
Activity (Leishmania donovani [8]): 37.62%
Activity (Leishmania donovani [10]): 61.67%
fold change (FC) (J774.A1 [11]): 4.08
inhibition in vivo at 100 mg/kg/day (Leishmania donovani [12]): 84.7%
Activity (Leishmania donovani [13]): 28.93%
inhibition in vivo at 50 mg/kg/day (Leishmania donovani [14]): 49%
Activity (Leishmania donovani [15]): 66.14%
